Screening results deposited in PubChem BioAssay by several laboratories.
core dimer inh: inhibitors of HCV core protein dimerization, primary screen, biochemical, TR-FRET, high-throughput; TR-FRET GST/Flag-core106 dimerization, 1536-well; inhibition, % at 5 µM; 300,000 tested, 0.33% active; AID 1899, 2009;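 active = inhibition above the mean of all tested compounds plus 3 SD, set per screening campaign, cut at about 45% in these data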
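Material: Tagged HCV core106 pair (GST and Flag) | Amount: GST-core106 13.5 nM, Flag-core106 17 nM | Medium: KF-containing HEPES buffer, pH 7.45, DTT, CHAPS, BSA | Reagent: Eu donor and XL665 acceptor anti-tag antibodies | Schedule: 4 h at 22.5 °C | Technique: Time-resolved FRET, ex 340 nm, em 617 and 671 nm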
ASAP1 inh: inhibitors of human ASAP1 ArfGAP activity, primary screen, biochemical, fluorescence polarization; 360,000 tested, 0.19% active; Arf-GAP with SH3 domain, ANK repeat and PH domain-containing protein 1 (Homo sapiens), …; AID 624377, 2012; inhibition, % at 16.5 µM; ASAP1-stimulated ARF1 GTP hydrolysis, GDP FP detection; in the data active = inhibition above about 25%
Target sequence (Q9ULH1 325-724 limits assumed): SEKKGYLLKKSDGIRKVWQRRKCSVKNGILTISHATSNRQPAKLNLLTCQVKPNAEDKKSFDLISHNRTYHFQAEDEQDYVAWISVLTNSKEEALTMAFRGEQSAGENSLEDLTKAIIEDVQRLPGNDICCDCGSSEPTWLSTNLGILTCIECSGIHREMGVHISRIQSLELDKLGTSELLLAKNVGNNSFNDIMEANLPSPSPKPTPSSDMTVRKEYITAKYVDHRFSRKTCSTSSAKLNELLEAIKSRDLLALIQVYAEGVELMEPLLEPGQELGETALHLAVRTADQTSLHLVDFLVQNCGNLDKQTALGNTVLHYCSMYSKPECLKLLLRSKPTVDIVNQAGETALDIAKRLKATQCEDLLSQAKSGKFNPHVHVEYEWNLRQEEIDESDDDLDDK
NPR1 activator: GC-A stimulated cGMP production enhancers – HEK293 GC-A cells, cGMP TR-FRET, EC30 ANP, primary screen | 0% at EC30 ANP, 100% saturating ANP | activation, % at 10 µM | 370,000 tested, 0.14% active | AID 1671463, 2021; in the data active = activation above about 40%
GC-B act: human GC-B receptor activators, primary screen, HEK293 GC-B cells, cGMP TR-FRET, EC30 CNP. 0% at EC30 CNP, 100% saturating CNP. Atrial natriuretic peptide receptor 2 (Homo sapiens), P20594. activation, % at 10 µM. 370,000 tested, 0.11% active. AID 1920062, 2024;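 active = activation at 10 µM reaching about 35% in either raw or pattern-adjusted values, limit read from the data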
Fh CTSL1 inh: Fasciola hepatica cathepsin L1 inhibitors, primary screen, counter-screen for PFM18AAP inhibitor project, biochemical, QFRET, fluorogenic peptide substrate; recombinant F. hepatica cathepsin L1, Z-Leu-Arg-MCA fluorescence; inhibition, % at 5.96 µM; 300,000 tested, 0.49% active; AID 1906, 2009;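 active = inhibition above the mean of all tested compounds plus 3 SD, set per screening campaign, cut at about 17% in these data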
ARFGAP1 inhibitor: inhibitors of rat ARFGAP1 GAP activity, primary screen, biochemical, fluorescence polarization, GDP tracer. ADP-ribosylation factor GTPase-activating protein 1 (Rattus norvegicus), Q62848. Arfgap1-stimulated ARF1 GTP hydrolysis, GDP FP detection. inhibition, % at 16.5 µM. 360,000 tested, 0.26% active. AID 651572, 2012;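 active = inhibition above a per-plate limit, mean inhibition of low control wells plus 3 SD, cut at about 25% in these data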
Target sequence (Q62848 1-136 limits assumed): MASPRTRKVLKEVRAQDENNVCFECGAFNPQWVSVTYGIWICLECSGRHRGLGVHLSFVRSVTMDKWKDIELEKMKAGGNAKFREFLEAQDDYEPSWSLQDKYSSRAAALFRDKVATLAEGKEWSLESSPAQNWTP
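material = rat Arfgap1 catalytic domain, aa 1-136 | also added = human ARF1(Δ1-17)-GTP substrate | compound dosing = one concentration, 16.5 µM, DMSO 1.26% | times = GTP hydrolysis reaction 2 h at 25 °C | measured by = FP, GDP Alexa 633 tracer displaced from anti-GDP antibody, 620/688 nm | evaluation = percent inhibition of Arfgap1-stimulated GTP hydrolysis | replication = single well per compound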
Large screens that a line does not name were inactive; ! = repeats disagree. Rows were chosen to be rich in hits. Some 1.2% of all compounds tested hit in one or more screens of this group.

Oc1ccc(-c2nc3ncccn3c2Nc2ccc3c(c2)OCO3)cc1	none
O=C(NCc1cccnc1)c1ccc(COc2cccc3ccccc23)o1	core dimer inh 61
CCC(C)Nc1nc(Cl)nc(N(C#N)CN2C(=O)c3ccccc3S2(=O)=O)n1 (stereo not given)	none
O=C(c1ccc(C(F)(F)F)cc1)C1CCCN(C(=O)CN2CCCC2=O)C1 (stereo not given)	none
O=c1n(Cc2ccc(Cl)cc2)c2sc3c(c2c2ncnn12)CCCC3	GC-B act 49
CC(=O)N(/N=C1\Sc2ccccc2C1=O)c1cccc(C)c1	Fh CTSL1 inh 87.9
Cc1ccsc1C(=O)Nc1cccc(-n2cnnn2)c1	Fh CTSL1 inh 19.1
CC1(C)Cc2c(C#N)c(NCCc3ccccc3)nc(-c3ccco3)c2CO1	GC-B act 47.7
Cc1ccc(/C=C2\SC(N3CCN(C(c4ccccc4)c4ccccc4)CC3)=NC2=O)o1	core dimer inh 60.3
O=C(COc1ccccc1)N1CCN(S(=O)(=O)c2cccs2)CC1	Fh CTSL1 inh 19
COc1ccc(CCn2c(O)cc3nn(-c4nc5ccccc5s4)c(=O)c-3c2C)cc1	core dimer inh 60
NC(=S)N/N=C1/CCSc2ccc3ccccc3c21	Fh CTSL1 inh 25
O=C(OCC(=O)N1CCN(C(=O)c2ccco2)CC1)c1cc(-c2ccco2)nc2ccccc12	core dimer inh 68 (no result: ASAP1 inh, ARFGAP1 inhibitor)
CCn1c(C)cc(/C=C2\NC(=O)N(Cc3ccc(Cl)cc3)C2=O)c1C	GC-B act 49.0
N=c1c2c(ncn1Cc1ccco1)Oc1cc(O)ccc1C2c1ccccc1 (stereo not given)	none
O=C(Nc1cc(Cl)ccc1N1CCOCC1)c1ccco1	none (no result: core dimer inh, Fh CTSL1 inh)
Cc1c(C(N)=O)sc2nc(-c3ccccc3)cn12	GC-B act 74.0
CC1C(=O)N(Cc2cn(CCC3OCCO3)nn2)CCS(=O)(=O)N1Cc1ccc(-c2ccc(Cl)cc2)cc1 (stereo not given)	NPR1 activator 49.3 (no result: core dimer inh, Fh CTSL1 inh)
COc1ccc(-c2nnc(SC(C(=O)c3c[nH]c4ccccc34)c3ccccc3)n2N)cc1OC (stereo not given)	none
CC(C)CC(NS(=O)(=O)c1ccc2c(c1)oc(=O)n2C)C(=O)N1CC=C(c2ccccc2)CC1 (stereo not given)	Fh CTSL1 inh 77.5
O=C(N1CCOCC1)N1CCN(c2ccccn2)CC1	none
CCN(CC(=O)NC(C)(C)C)C(=O)CCl	Fh CTSL1 inh 20
CC(=O)N1CCN(C(=S)c2ccc(-c3ccc(Cl)cc3)o2)CC1	NPR1 activator 43.5, GC-B act 48.2
O=c1c2ccccc2c(C=Nc2ccc(S(=O)(=O)N3CCCCC3)cc2)c(O)n1-c1ccc(Cl)cn1	core dimer inh 60
CCCCCCCCCCCCCC(=O)O	none (no result: core dimer inh, Fh CTSL1 inh)
Cc1ccc2c(c1)N(CC(=O)N1CCCCC1C)C(=O)CO2 (stereo not given)	none
COc1ccc(COc2cc(-c3cccc(OC)c3)nc3ccc(NC(=O)c4ccccc4)cc23)cc1	NPR1 activator 40.3, GC-B act 43.9
O=C(N[C@@H](Cc1ccccc1)C(=O)O)c1ccc(C(F)(F)F)cc1	none
Cc1noc(/C=C/c2ccco2)c1S(=O)(=O)N1CCC(C(=O)N2CCc3ccccc3C2)CC1	core dimer inh 48.3 (no result: ASAP1 inh, NPR1 activator, GC-B act, ARFGAP1 inhibitor)
COC(=O)c1ccc(Cn2cnc3c(sc4nc(N5CCOCC5)c5c(c43)CCCC5)c2=O)o1	NPR1 activator 41.0, GC-B act 48.6
CC(=O)N1CCn2c3c(c4cc(C)ccc42)CCCC31 (stereo not given)	none
O=C(Cn1cc([N+](=O)[O-])cn1)NCCc1c[nH]c2ccccc12	none
O=C(COC(=O)c1ccc([N+](=O)[O-])s1)Nc1ccccc1	Fh CTSL1 inh 74.3
O=C(CCSc1ccccn1)c1ccccc1	NPR1 activator 51.6, Fh CTSL1 inh 19.1
N#C/C(=C\Nc1ccc2cn[nH]c2c1)c1nc(-c2ccccc2)cs1	none (no result: core dimer inh, Fh CTSL1 inh)
COc1ccc(COc2cc(-c3cccc(OC)c3)nc3ccc(NC(=O)c4ccc(Cl)cc4)cc23)cc1	none
Cc1ccc(C(=O)NCC(=O)OCN2C(=O)c3ccccc3C2=O)cc1C	none (no result: core dimer inh, Fh CTSL1 inh)
CCn1c(COc2cccc(C)c2)nnc1SCC(=O)CC(=O)Nc1ccccc1OC	Fh CTSL1 inh 17
C=Cc1ccc(CN2CCCN(Cc3ccc(Cl)cc3)S2(=O)=O)cc1	none
O=C(NN1C(=O)/C(=C/C=C/c2ccco2)SC1=S)c1ccccc1O	core dimer inh 70.2
COC(=O)C(NC(=O)CN1C(=O)c2ccccc2C1=O)c1ccc(O)c(OC)c1 (stereo not given)	Fh CTSL1 inh 17.0
CC(C)=CCc1c(O)cc2oc3c(CC=C(C)C)c(O)c(O)c(CC=C(C)C)c3c(=O)c2c1O	core dimer inh 58.3
O=C(O)c1ccccc1/C=N/NC(=O)C1CCCCC1	none
CN(C)c1ccc(C=c2c3ccccc3n3c2c2ccccc2[n+]3C)cc1	ASAP1 inh 59.4, ARFGAP1 inhibitor 95.0 (no result: core dimer inh, Fh CTSL1 inh)
C=CCN(c1ccccc1)S(=O)(=O)c1cccc(C(=O)Nc2ccncc2)c1	none
Cc1nn(C)cc1S(=O)(=O)Nc1ccc(C(F)(F)F)cc1	none
CCOC(=O)C1CCN(c2c(C(=O)c3ccccc3)cnc3ccc(Cl)cc23)CC1	none
O=C(CSc1ccccn1)Nc1ccc2c(c1)OCO2	none
Cc1ccc(S(=O)(=O)CCC(=O)NCc2ccccc2Cl)cc1	none
COc1ccc(-c2nc3ccccc3n2Cc2ccccc2)cc1	GC-B act 38.9
COc1cc(C)c(CNc2cccc(C)c2)cc1C	none
CCc1nnc(NC(=O)[C@@H](NC(=O)c2ccc(OC)cc2)C(C)C)s1	none
Cc1ccc(-c2nc3ccccc3s2)cc1NC(=S)NC(=O)/C=C/c1ccco1	core dimer inh 51.7
O=C(NCc1cccnc1)c1ccc(COc2ccc(Cl)cc2Cl)o1	none
O=C(CCN1CCN(c2ccccc2)CC1)c1ccc(Cl)cc1	NPR1 activator 44
Brc1cccc(-c2nnc(-c3ccccc3)o2)c1	none
CC(=O)c1sc(Nc2ccccn2)nc1C	ARFGAP1 inhibitor 26
COc1ccc(OCCOc2ccccc2[N+](=O)[O-])cc1	none
CSc1ccccc1N=Cc1nc(-c2ccccc2)oc1O	none
O=C(COc1ccc(F)cc1)Nc1nnc(C2CCCCC2)s1	none
